According to ChEMBL document CHEMBL2163325, “Discovery of phosphoinositide 3-kinases (PI3K) p110β isoform inhibitor 4-[2-hydroxyethyl(1-naphthylmethyl)amino]-6-[(2S)-2-methylmorpholin-4-yl]-1H-pyrimidin-2-one, an effective antithrombotic agent without associated bleeding and insulin resistance” (Bioorg Med Chem Lett, 2012):

Experiments:
Liver microsomes = test: Drug metabolism in human liver microsomes assessed as reactive metabolite formation after 30 mins in presence of glutathione relative to clozapine; type: ADME, Microsome; details: 0.5 h
Procedure, shortened: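 Incubation with human liver microsomes (1 mg/mL) plus glutathione for 30 min. Summed glutathione-adduct peak areas divided by the major adduct peak area of clozapine control (average, N = 3). Ratio >1 ranked high, 0.25–1 medium, <0.25 low.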

[1] = molecular target: Voltage-dependent L-type calcium channel subunit alpha-1C (Homo sapiens, UniProt Q13936); test: Inhibition of human CaV1.2 expressed in CHO cells at 31.6 uM by patch clamp assay; type: cell-based
Sequence of Voltage-dependent L-type calcium channel subunit alpha-1C (Q13936 whole entry): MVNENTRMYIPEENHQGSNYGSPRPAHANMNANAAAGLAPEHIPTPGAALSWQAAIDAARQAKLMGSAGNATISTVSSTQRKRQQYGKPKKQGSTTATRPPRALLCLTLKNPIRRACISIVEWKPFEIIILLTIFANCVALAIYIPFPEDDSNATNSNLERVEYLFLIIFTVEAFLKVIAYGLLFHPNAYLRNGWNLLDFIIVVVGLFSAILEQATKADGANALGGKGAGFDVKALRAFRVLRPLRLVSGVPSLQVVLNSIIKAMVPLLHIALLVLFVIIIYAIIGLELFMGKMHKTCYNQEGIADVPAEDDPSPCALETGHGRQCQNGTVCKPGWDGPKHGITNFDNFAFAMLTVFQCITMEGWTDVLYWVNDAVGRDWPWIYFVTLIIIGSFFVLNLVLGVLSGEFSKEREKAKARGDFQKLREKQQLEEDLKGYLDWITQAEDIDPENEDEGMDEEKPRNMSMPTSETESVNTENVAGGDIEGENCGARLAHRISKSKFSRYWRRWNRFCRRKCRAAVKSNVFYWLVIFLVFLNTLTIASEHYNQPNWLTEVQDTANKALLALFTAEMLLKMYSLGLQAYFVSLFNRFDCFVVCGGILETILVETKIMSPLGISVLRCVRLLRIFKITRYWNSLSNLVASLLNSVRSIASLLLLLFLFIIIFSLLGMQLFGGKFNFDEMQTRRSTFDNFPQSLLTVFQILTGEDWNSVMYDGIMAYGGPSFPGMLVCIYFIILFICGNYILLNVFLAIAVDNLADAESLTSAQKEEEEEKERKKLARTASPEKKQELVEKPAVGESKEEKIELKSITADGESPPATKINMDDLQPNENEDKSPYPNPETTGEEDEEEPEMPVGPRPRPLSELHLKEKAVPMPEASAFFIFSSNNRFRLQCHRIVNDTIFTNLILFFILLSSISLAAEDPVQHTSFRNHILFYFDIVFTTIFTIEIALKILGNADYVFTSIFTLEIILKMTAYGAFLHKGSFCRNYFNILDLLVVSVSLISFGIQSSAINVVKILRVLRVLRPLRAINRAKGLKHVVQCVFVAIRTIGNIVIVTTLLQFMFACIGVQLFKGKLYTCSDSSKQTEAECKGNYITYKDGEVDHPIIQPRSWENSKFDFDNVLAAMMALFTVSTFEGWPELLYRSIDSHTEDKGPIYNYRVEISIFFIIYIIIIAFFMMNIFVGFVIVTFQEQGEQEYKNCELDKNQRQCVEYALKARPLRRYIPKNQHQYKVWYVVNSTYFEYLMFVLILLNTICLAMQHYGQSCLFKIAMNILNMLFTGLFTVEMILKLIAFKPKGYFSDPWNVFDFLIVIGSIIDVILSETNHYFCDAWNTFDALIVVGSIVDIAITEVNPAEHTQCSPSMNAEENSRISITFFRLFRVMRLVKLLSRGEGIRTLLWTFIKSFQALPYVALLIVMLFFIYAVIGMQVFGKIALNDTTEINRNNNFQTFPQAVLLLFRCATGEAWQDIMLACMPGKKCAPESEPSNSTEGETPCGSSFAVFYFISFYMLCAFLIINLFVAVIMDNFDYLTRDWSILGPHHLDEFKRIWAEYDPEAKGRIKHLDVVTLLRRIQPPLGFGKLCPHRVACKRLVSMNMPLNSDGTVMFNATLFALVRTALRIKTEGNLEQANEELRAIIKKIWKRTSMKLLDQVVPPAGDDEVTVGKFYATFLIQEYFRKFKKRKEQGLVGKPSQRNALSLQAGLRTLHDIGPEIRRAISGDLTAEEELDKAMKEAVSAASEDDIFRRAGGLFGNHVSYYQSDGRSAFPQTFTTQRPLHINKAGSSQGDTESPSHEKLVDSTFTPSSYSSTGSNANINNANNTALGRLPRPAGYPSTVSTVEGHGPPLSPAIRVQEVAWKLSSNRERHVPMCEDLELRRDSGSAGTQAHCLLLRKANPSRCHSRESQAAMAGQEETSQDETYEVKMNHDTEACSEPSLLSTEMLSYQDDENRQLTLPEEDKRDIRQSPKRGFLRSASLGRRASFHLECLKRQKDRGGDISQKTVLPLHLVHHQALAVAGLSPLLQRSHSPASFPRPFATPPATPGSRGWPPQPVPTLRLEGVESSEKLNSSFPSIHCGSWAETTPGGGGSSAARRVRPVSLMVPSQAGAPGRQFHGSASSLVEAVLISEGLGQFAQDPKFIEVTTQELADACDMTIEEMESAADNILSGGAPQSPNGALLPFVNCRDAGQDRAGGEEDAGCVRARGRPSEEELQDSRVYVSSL

[2] = molecular target: Voltage-gated potassium channel, IKs; KCNQ1(Kv7.1)/KCNE1(MinK) (Homo sapiens, UniProt P51787+P15382); test: Inhibition of human IKs expressed in CHO cells at 31.6 uM by patch clamp assay; type: cell-based
Sequence of Voltage-gated potassium channel, IKs; KCNQ1(Kv7.1)/KCNE1(MinK) (P51787 whole entry, canonical isoform): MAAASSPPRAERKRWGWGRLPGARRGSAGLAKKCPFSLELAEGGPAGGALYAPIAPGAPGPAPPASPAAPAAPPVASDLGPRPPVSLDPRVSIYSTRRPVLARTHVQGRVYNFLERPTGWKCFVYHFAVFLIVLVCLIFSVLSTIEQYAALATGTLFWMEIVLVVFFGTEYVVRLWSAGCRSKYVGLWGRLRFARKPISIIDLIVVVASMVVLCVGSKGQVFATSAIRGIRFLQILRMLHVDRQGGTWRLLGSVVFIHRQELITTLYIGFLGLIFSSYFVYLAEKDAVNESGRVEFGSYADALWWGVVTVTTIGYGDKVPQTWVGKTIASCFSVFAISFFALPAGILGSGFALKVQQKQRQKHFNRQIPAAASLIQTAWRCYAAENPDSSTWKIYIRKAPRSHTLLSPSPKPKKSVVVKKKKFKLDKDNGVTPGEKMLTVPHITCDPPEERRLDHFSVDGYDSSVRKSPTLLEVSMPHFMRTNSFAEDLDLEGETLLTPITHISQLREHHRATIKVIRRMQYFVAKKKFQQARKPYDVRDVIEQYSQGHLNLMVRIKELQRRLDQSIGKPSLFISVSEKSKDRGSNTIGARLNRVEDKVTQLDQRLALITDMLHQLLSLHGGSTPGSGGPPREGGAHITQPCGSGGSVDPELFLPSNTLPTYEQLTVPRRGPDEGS

[3] = molecular target: Phosphatidylinositol 4,5-bisphosphate 3-kinase catalytic subunit beta isoform (Homo sapiens, UniProt P42338); test: Inhibition of human PI3K p110beta-mediated AKT phosphorylation at Ser473 in MDA-MB-468 cells after 2 hrs by fluorescence microplate cytometric analysis; type: cell-based
Sequence of Phosphatidylinositol 4,5-bisphosphate 3-kinase catalytic subunit beta isoform (P42338 whole entry, canonical isoform): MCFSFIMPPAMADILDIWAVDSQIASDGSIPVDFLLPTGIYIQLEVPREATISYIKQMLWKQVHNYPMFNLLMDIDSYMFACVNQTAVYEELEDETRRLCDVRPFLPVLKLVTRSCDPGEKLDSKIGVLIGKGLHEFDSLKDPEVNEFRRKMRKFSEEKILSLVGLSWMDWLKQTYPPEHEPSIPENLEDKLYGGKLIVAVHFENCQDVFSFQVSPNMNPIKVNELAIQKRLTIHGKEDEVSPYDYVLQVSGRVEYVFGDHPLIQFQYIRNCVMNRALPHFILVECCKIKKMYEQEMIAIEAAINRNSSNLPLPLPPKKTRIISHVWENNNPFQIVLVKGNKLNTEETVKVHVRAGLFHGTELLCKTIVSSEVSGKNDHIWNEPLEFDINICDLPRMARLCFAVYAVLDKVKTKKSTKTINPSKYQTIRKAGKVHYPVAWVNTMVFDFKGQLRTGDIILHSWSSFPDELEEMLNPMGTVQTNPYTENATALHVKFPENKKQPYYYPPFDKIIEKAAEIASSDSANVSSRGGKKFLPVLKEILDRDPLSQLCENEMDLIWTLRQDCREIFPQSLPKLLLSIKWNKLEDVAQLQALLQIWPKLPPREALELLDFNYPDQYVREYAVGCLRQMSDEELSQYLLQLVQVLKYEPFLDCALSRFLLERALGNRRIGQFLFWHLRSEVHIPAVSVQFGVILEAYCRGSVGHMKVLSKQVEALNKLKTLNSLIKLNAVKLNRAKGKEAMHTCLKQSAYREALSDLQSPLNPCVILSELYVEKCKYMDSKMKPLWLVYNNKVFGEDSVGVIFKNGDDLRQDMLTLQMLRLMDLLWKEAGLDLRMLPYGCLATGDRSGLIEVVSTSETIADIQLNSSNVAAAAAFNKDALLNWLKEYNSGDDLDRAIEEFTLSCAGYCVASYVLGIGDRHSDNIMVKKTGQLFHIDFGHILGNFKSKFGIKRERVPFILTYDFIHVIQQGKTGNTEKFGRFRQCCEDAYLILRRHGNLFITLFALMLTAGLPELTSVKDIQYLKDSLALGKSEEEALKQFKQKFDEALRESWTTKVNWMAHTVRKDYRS
Procedure, shortened: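 MDA-MB-468 cells kept in DMEM with 10% heat-inactivated FCS and L-glutamine. Seeded at 1500 cells/well, incubated overnight at 37 °C, 5% CO2. Exposed to compound for 2 h. Ser473 phospho-Akt detected with a specific antibody by laser scanning fluorescence microplate cytometry.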

Cytochrome P450 2C9 = Cytochrome P450 2C9 (Homo sapiens, UniProt P11712); test: Inhibition of CYP2C9; type: ADME
Sequence of Cytochrome P450 2C9 (P11712 whole entry, canonical isoform): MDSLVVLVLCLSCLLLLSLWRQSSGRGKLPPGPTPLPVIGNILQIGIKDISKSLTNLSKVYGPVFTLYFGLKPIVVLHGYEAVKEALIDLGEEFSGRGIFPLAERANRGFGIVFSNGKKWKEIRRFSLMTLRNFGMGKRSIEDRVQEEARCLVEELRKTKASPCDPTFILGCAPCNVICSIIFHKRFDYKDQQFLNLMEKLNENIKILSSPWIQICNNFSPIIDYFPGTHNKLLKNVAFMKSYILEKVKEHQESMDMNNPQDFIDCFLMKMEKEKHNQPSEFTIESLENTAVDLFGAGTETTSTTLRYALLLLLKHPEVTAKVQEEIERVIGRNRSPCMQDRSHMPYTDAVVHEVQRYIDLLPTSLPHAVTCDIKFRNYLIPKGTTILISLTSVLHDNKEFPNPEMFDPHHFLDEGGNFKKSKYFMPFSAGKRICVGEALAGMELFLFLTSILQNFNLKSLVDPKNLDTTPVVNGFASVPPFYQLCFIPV

[4] = molecular target: T1, Phosphatidylinositol 4,5-bisphosphate 3-kinase catalytic subunit delta isoform (Homo sapiens, UniProt O00329); test: Inhibition of human recombinant His6-tagged PI3K p110delta expressed in baculovirus infected cells using DiC8-PI(4,5)P2 as substrate after 20 mins by AlphaScreen assay
T1 sequence (O00329 whole entry): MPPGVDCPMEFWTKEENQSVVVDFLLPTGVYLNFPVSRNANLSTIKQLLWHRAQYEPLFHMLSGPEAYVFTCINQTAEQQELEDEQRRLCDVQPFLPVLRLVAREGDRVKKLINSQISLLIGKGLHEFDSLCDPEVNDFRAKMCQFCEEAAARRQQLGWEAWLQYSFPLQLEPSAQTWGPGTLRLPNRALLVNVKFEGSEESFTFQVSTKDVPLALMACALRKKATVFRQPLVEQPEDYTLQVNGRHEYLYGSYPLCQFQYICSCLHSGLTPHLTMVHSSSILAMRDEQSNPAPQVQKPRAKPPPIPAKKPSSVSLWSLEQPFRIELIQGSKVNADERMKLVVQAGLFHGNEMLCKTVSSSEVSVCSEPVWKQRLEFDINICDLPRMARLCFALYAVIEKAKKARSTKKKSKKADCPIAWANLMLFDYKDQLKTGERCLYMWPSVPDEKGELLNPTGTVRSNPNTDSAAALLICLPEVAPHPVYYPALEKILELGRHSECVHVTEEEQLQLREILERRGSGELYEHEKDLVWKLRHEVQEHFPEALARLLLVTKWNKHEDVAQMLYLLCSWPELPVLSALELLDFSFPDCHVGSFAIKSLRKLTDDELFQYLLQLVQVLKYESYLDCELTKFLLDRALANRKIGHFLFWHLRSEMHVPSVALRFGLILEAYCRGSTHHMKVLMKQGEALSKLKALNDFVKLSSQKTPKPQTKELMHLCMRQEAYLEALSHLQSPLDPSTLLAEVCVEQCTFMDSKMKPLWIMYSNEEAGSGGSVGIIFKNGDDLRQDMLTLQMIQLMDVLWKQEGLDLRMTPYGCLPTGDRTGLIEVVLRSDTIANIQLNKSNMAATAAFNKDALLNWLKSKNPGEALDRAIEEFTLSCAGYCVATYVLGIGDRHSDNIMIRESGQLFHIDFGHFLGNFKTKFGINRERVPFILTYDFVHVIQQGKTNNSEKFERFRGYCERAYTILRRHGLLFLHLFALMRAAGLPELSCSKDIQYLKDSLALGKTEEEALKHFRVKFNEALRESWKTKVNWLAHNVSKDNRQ

Canis familiaris = test: Ex-vivo antiplatelet activity in iv dosed Beagle dog whole blood assessed as inhibition of ADP-induced platelet aggregation administered as bolus infusion for 1 min followed by continuous infusion for 29 mins; type: functional, organism-based; details: Canis lupus familiaris
Procedure, shortened: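 Anaesthetized, intubated, ventilated beagles (N = 2). Femoral artery intima damaged and flow reduced to give cyclic flow reductions. Control period vehicle iv (30% cyclodextrin). Then 5 ascending 30-min periods, each a bolus over 1 min plus continuous infusion for 29 min. Tongue incision bleeding time from 15 min, capped at 15 min. Blood at 20 min for ex vivo aggregation and plasma level. EC50 fitted sigmoidally; EC_BT:2 from an exponential fit.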

[5] = molecular target: T2, A-type voltage-gated potassium channel KCND3 (Homo sapiens, UniProt Q9UK17); test: Inhibition of human KV4.3 expressed in CHO cells at 31.6 uM by patch clamp assay; type: cell-based
T2 sequence (Q9UK17 whole entry): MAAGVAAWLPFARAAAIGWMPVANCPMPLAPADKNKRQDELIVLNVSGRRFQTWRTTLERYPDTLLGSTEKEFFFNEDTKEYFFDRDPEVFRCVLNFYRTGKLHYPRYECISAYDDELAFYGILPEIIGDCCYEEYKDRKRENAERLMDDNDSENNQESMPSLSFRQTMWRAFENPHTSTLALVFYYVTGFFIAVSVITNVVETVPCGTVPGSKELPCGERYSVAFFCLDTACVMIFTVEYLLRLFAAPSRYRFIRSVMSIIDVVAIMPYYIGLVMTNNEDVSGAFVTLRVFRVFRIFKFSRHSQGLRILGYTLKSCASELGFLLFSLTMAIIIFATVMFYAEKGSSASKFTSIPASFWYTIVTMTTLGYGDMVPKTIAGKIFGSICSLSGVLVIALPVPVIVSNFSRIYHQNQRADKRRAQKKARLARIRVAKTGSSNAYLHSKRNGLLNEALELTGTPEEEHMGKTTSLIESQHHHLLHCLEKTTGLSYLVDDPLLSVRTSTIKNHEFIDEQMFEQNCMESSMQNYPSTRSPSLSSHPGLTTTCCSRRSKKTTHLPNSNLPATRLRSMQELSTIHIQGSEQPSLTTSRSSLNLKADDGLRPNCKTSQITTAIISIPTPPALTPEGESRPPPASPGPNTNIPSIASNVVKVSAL

[6] = molecular target: Sodium channel protein type 5 subunit alpha (Homo sapiens, UniProt Q14524); test: Inhibition of human NaV1.5 expressed in CHO cells at 31.6 uM by patch clamp assay; type: cell-based
[7] = Oral bioavailability in fasted Beagle dog at 2 umol/kg; type: ADME, organism-based, Canis lupus familiaris; details: in vivo
Procedure, shortened: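 Fasted male Beagle dogs, iv and po (N = 2 per route). Parameters derived by noncompartmental analysis of plasma concentrations.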

[8] = Antiplatelet activity in Beagle dog whole blood assessed as inhibition of ADP-induced platelet aggregation by impedance aggregometry; type: functional, tissue-based; details: Canis lupus familiaris
Procedure, shortened: (§1)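 Citrated whole blood drawn by venipuncture from healthy human donors or beagle dogs, sodium citrate at 11 mM final in blood. ADP-induced aggregation read by Multiplate impedance aggregometry. N > 3.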

[9] = Antiplatelet activity in human whole blood assessed as inhibition of ADP-induced platelet aggregation by impedance aggregometry; type: functional, tissue-based; procedure, shortened: as §1

Drug metabolism (Liver microsomes): Not Active | inhibition (INH) [2]: Not Active | IC50 [3]: 195 nM | IC50 (Cytochrome P450 2C9): 4 µM | IC50 [4]: 168 nM | EC50 (Canis familiaris): 1100 nM | inhibition (INH) [5]: Not Active | bioavailability [7]: 25% | IC50 [8]: 3.8 µM | IC50 [9]: 2100 nM
SMILES: C[C@H]1CN(c2cc(N(CCO)Cc3cccc4ccccc34)[nH]c(=O)n2)CCO1
inhibition (INH) [1]: Not Active | inhibition (Canis familiaris): Dose-dependent effect | inhibition (INH) [6]: Not Active
